Test results taken from ChEMBL document CHEMBL1147181, “Glutamine vinyl ester proteasome inhibitors selective for trypsin-like (beta2) subunit” (Eur J Med Chem, 2007).

Key:
[1] = Inhibition of peptidylglutamyl-peptide hydrolyzing-like activity of 20S proteasome in lymphoblastoid cells after 30 mins; type: cell-based, Homo sapiens
Procedure, shortened: (§1)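 Proteasome partially purified from lymphoblastoid cell lines, then affinity-purified (anti-α-subunit mAb) and dialyzed against 25 mM Tris-HCl pH 7.5; protein by BCA. Enzyme untreated or pretreated with 0.001–10 test compound, then incubated with subsite-specific fluorogenic substrate 30 min at 37 °C in activity buffer; fluorescence ex 360/em 465 nm. IC50 from fit of percent control vs concentration, Y=100/(1+(X/IC50))^A.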

[2] = Inhibition of chymotrypsin-like activity of 20S proteasome in lymphoblastoid cells after 30 mins; type: cell-based, Homo sapiens; procedure, shortened: as §1
[3] = Inhibition of trypsin-like activity of 20S proteasome in lymphoblastoid cells after 30 mins; type: cell-based, Homo sapiens; procedure, shortened: as §1
Homo sapiens = organism: Homo sapiens; assay: Stability in human plasma after 6 hrs

| SMILES | IC50 [1] [µM] | IC50 [2] [µM] | IC50 [3] [µM] | half-life (Homo sapiens) [h] |
| --- | --- | --- | --- | --- |
| CCOC(=O)/C=C/[C@H](CCC(N)=O)NC(=O)[C@H](CC(C)C)NC(=O)[C@@H]1Cc2ccccc2CN1C(=O)c1cccc(O)c1C | > 10 | > 10 | 0.435 | > 6 |
| CCOC(=O)/C=C/[C@H](CC(C)C)NC(=O)[C@H](CO)NC(=O)[C@@H]1Cc2ccccc2CN1C(=O)c1cccc(O)c1C | > 10 | 7.36 | 0.098 | > 6 |
| CCOC(=O)/C=C/[C@H](CC(C)C)NC(=O)[C@H](CO)NC(=O)[C@@H](NC(=O)c1cccc(O)c1C)C(C)C | > 10 | > 10 | 0.033 | > 6 |
| CCOC(=O)/C=C/[C@H](CCC(N)=O)NC(=O)[C@@H]1Cc2ccccc2CN1C(=O)[C@@H](NC(=O)c1cccc(O)c1C)C(C)C | > 10 | > 10 | 2.34 | > 6 |
| CCOC(=O)/C=C/[C@H](CCC(N)=O)NC(=O)[C@H](CO)NC(=O)[C@@H](NC(=O)c1cccc(O)c1C)C(C)C | > 10 | > 10 | 0.056 | > 6 |
| CCOC(=O)/C=C/[C@H](CC(C)C)NC(=O)[C@@H]1Cc2ccccc2CN1C(=O)[C@H](CC(C)C)NC(=O)c1cccc(O)c1C | > 10 | > 10 | > 10 | > 6 |
| CCOC(=O)/C=C/[C@H](CC(C)C)NC(=O)[C@H](CC(C)C)NC(=O)[C@@H]1Cc2ccccc2CN1C(=O)c1cccc(O)c1C | > 10 | 6.89 | 0.157 | > 6 |
| CCOC(=O)/C=C/[C@H](CCC(N)=O)NC(=O)[C@H](CO)NC(=O)[C@@H]1Cc2ccccc2CN1C(=O)c1cccc(O)c1C | > 10 | > 10 | 0.349 | > 6 |
| CCOC(=O)/C=C/[C@H](CC(C)C)NC(=O)[C@@H]1Cc2ccccc2CN1C(=O)[C@@H](NC(=O)c1cccc(O)c1C)C(C)C | > 10 | > 10 | 8.51 | > 6 |
| CCOC(=O)/C=C/[C@H](CCC(N)=O)NC(=O)[C@@H]1Cc2ccccc2CN1C(=O)[C@H](CC(C)C)NC(=O)c1cccc(O)c1C | > 10 | > 10 | 5.89 | > 6 |
| CCOC(=O)/C=C/[C@H](CCC(N)=O)NC(=O)[C@H](CC(C)C)NC(=O)[C@H](CC(C)C)NC(=O)c1cccc(O)c1C | > 10 | 8.41 | 0.145 | > 6 |
